Measurements collected from several papers.
Each line is one published result; the experiments were not run side by side.
Target: Myosin light chain kinase (MYLK3, Homo sapiens, UniProt Q32MK0)
One construct used (Q32MK0 1-819): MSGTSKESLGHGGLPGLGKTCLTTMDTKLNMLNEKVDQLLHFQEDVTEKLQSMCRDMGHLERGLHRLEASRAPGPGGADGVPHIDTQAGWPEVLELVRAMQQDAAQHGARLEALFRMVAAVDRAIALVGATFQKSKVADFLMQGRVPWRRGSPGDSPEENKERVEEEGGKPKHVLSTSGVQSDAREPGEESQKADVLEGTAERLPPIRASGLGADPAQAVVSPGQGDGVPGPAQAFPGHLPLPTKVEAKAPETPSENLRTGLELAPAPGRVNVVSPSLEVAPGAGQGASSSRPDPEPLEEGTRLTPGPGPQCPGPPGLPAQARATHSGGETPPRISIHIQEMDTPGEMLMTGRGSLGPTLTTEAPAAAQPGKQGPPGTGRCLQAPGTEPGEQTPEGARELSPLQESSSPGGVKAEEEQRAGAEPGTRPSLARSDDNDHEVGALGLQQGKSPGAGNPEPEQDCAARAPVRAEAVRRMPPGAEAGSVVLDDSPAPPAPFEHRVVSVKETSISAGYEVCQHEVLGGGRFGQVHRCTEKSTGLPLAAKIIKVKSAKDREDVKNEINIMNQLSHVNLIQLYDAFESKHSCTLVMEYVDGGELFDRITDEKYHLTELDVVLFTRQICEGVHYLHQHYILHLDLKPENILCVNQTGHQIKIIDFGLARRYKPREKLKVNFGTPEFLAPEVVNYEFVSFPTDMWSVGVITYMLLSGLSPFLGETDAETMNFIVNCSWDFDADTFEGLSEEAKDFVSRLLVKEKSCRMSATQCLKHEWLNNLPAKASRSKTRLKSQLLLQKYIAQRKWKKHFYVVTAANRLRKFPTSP

Compound | assay | conditions | remaining binding [%]
Cc1cnc(Nc2ccc(C(=O)N3CCC(N4CCCC4)CC3)cc2)nc1-c1cc2ccccc2s1 | binding, competition with immobilised ligand | 1 µM | 5.1
NS(=O)(=O)c1cc(NC(=O)Cc2ccccc2)ccc1Oc1cccc(Cl)c1 | cell-free assay, competition with immobilised ligand | 1 µM | 89
CN(c1nccc(-c2cnn3ncccc23)n1)C1CC1 | binding | 1 µM | 100
COc1ccc2c(c1)O[C@H](c1ccc(OC)c(OC)c1)C[C@@H]2NC(=O)C1(c2ccc3c(c2)OC(F)(F)O3)CC1 | cell-free assay, competition with immobilised ligand | 1 µM | 95
CN(C)c1ncc(F)c(-c2cnn3ncccc23)n1 | binding | 1 µM | 77
Nc1c(C(=O)NCc2ccc(C(=O)NCCCC3CCCCC3)cc2)cnn1-c1ccccc1 | cell-free assay, competition with immobilised ligand | 0.1 µM | 100
CN(C)c1nccc(-c2cnc3ncccn23)n1 | binding | 1 µM | 100
C[C@@H](c1ccc(-n2cnc3c(N)ncnc32)cc1)N1CCc2nn(C)c(Cc3ccccc3)c2C1=O | binding, competition with immobilised ligand | 0.1 µM | 100
O=C(Nc1c[nH]nc1C(=O)NC1CCNCC1)c1cc(F)cc(F)c1 | binding, competition with immobilised ligand | 1 µM | 90
Cn1nc(C(=O)NCc2ccc(C(=O)O)cc2)cc1-c1ccc2[nH]ccc2c1 | cell-free assay, competition with immobilised ligand | 0.1 µM | 100
COc1cnc(Nc2cccc(S(N)(=O)=O)c2)nc1N1CCN(c2ccccc2)CC1 | binding, competition with immobilised ligand | 1 µM | 97
COc1ncc2cc3ccccc3nc2c1C#N | cell-free assay, competition with immobilised ligand | 5 µM | 96
O=C(c1ccc(Nc2nccc(-c3cc4ccccc4s3)n2)cc1)N1CCC(N2CCCC2)CC1 | binding, competition with immobilised ligand | 1 µM | 2.5
CN(C)c1nccc(-c2cnn3ncccc23)n1 | binding | 1 µM | 100
O=C(Nc1cccnn1)N1CCC(=Cc2cccc(Oc3ccc(C(F)(F)F)cn3)c2)CC1 | cell-free assay, competition with immobilised ligand | 1 µM | 100
O=C(NCCCN1CCOCC1)c1ccc(Nc2nccc(-c3cc4ccccc4s3)n2)cc1 | binding, competition with immobilised ligand | 1 µM | 3.6
CCS(=O)(=O)c1cc2cc(C[C@](O)(CC(C)(C)c3ccc(F)cc3C(N)=O)C(F)(F)F)[nH]c2cn1 | cell-free assay, competition with immobilised ligand | 1 µM | 74
C[C@H]1CCN(c2nccc(-c3cnn4ncccc34)n2)C1 | binding | 1 µM | 98
c1cncc(-c2cccc(Nc3nccc(NC4CCCCC4)n3)c2)c1 | binding, competition with immobilised ligand | 10 µM | 100
N[C@H]1CCN(c2nccc(-c3cnn4ncccc34)n2)C1 | binding | 1 µM | 88
CNC(=O)[C@@H]1CC[C@@H](n2c(-c3ccc4cnccc4c3)nc3ccc(C(=O)NCc4cccc(C(N)=O)c4)cc32)C1 | binding, competition with immobilised ligand | 1 µM | 100
